Our source for the ED50 and Relative potency values is ChEMBL document CHEMBL1122234, “Oxidation of uric acid. 4. Synthesis, structure, and diabetogenic action of 5-imino-2,4,6(1H,3H,5H)-pyrimidinetrione salts and their alloxan-like covalent adducts” (1983).

The source made the active and inactive calls. The calls are words filed in the database; no cut-off is given here.

In experiment [1] the test system is Rattus norvegicus. Put plainly: Diabetogenic activity in Lewis strain of albino rats after iv administration. It is filed as functional. Summed up:
(§1)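 Male Lewis rats (200-230 g), 24 per dose level, fasted 12 h, then dosed by tail-vein iv injection, or ip as a saline suspension when poorly soluble. A rat counted as diabetic if glucosuria (>1%) appeared within 24 h and persisted 5 days. Blood sugar and islet histology were also observed. The dose making 50% of animals diabetic (ED50, mmol/kg) was estimated graphically.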

Experiment [2] is described as follows: Relative potency compared to that of streptozotocin in albino rats. It is filed as functional.
The nature of experiment [3]: Relative potency compared to that of Alloxan in albino rats. Type of experiment: functional.
Experiment [4] relates to Rattus norvegicus. Description: Diabetogenic activity in Lewis strain of albino rats after ip administration. Type of experiment: functional. The gist of the method:
as §1

Experiment [5] can be described thus: Relative potency compared to that of streptozotocin in albino rats; Inactive nondiabetogenic at the dose 2 g/kg ip; inactive. It is filed as functional.
Experiment [6] relates to Rattus norvegicus. Put plainly: Diabetogenic activity in Lewis strain of albino rats after iv administration; Inactive nondiabetogenic at the dose 2 g/kg ip; inactive. Type of experiment: functional, organism-based. The gist of the method: as §1
A short description of experiment [7]: Relative potency compared to that of Alloxan in albino rats; Inactive nondiabetogenic at the dose 2 g/kg ip; inactive. It is filed as functional.
The mark [8] stands for this setting: Rattus norvegicus, iv, read-out: ED50.

The term ED50 denotes the midpoint of the dose-response relation. As to `Br.N=C1C(=O)NC(=O)NC1=O`, in the experiment with Rattus norvegicus [1] (setting [8]), the median effective dose (ED50) was 160 µmol/kg. The figures for the Relative potency in experiment [2] and in experiment [3] were 0.9 and 1.9, respectively.

With `Br.NC1(O)C(=O)NC(=O)NC1=O`, in the experiment on Rattus norvegicus [1] (setting [8]), the ED50 came out at 150 µmol/kg. Moreover, the Relative potency in experiment [2] came to 1; in experiment [3], 2.1.

As to `CN(N=O)C(=O)N[C@@H](C=O)[C@@H](O)[C@H](O)[C@H](O)CO` [STREPTOZOCIN], in the experiment on Rattus norvegicus [1] (setting [8]), the 50% effective dose (ED50) turned out to be 150 µmol/kg. Also, the Relative potency in experiment [2] was found to be 1; in experiment [3], 2.1.

Compound `Cl.N=C1C(=O)NC(=O)NC1=O` yielded an ED50 with Rattus norvegicus [1] of 140 µmol/kg. Besides, the Relative potency worked out at 1.1 in experiment [2] and 2.2 in experiment [3].

Regarding `NC(=O)NC1(O)C(=O)NC(=O)NC1=O`, in the experiment on Rattus norvegicus [1] (setting [8]), the ED50 worked out at 150 µmol/kg. Further, the figures for the Relative potency in experiment [2] and in experiment [3] were 1 and 2.1, respectively.

In the experiment on Rattus norvegicus [1], `Cl.NC1(O)C(=O)NC(=O)NC1=O` gave an ED50 of 140 µmol/kg. Moreover, the Relative potency in experiment [2] was determined as 1.1; in experiment [3], 2.2.

With `O=C1NC(=O)C2(O)NC(=O)NC2(O)N1` (configuration not stated), it took a dose of 1060 µmol/kg to reach the 50% effect level in the experiment with Rattus norvegicus [4] (ED50). For the same compound, the Relative potency in experiment [3] came out at 1.1.

Take `NC(=O)NC1(N)C(=O)NC(=O)NC1=O`: the Relative potency result in experiment [5] and in experiment [7] was “inactive” throughout. In addition, in the experiment on Rattus norvegicus [6], the ED50 entry was “inactive”.

With `O=C1NC(=O)C(O)(O)C(=O)N1`, the values for the ED50 with Rattus norvegicus [4] and in the experiment on Rattus norvegicus [1] (setting [8]) were 1120 µmol/kg and 310 µmol/kg, respectively. Moreover, the values for the Relative potency in experiment [2] and in experiment [3] were 0.5 and 1, respectively.
